How the values were obtained:
Cholinesterase [1] = target: T1, Cholinesterase (Homo sapiens, UniProt P06276); assay: Inhibition of BuChE in human liver microsomes
[2] = target: Acetylcholinesterase (Electrophorus electricus) (UniProt O42275); assay: Inhibition of electric eel AChE type 6S at 100 uM
Procedure, shortened: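 Electric eel AChE (type VI-S) in pH 8.0 phosphate buffer was preincubated for 30 min at 37 °C with test compound added from a 2 mmol MeCN stock. Ellman read-out followed, with final DTNB 0.3 mmol and acetylthiocholine 0.5 mmol.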

[3] = Selectivity for human BuChe over electric eel AChE type 6S
Cholinesterase [4] = target: T1, Cholinesterase; assay: Inhibition of BuChE in human liver microsomes assessed as dissociation constant for Michaelis complex formation by enzyme kinetic study; settings: Microsome
[5] = target: Acetylcholinesterase (Homo sapiens) (UniProt P22303); assay: Inhibition of human erythrocyte AChE at 100 uM
Liver carboxylesterase 1 = target: T2, Liver carboxylesterase 1 (Homo sapiens, UniProt P23141); assay: Inhibition of human CES1-mediated pNPA substrate turnover
T2 sequence (P23141 whole entry): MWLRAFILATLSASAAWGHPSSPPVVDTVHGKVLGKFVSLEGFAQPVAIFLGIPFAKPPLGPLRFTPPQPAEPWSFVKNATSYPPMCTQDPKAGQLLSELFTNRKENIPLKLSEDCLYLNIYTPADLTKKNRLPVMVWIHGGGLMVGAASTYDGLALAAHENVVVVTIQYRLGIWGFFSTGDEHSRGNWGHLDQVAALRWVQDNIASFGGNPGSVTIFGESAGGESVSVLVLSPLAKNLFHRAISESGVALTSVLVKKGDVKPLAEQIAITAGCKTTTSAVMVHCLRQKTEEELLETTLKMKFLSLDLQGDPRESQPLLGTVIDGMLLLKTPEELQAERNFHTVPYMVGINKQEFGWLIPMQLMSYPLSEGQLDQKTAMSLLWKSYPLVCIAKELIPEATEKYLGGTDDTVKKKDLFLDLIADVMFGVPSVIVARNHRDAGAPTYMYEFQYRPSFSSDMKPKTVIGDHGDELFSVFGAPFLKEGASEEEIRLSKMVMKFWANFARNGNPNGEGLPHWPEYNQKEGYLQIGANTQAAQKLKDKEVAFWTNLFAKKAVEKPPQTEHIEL
Procedure, shortened: (§1)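 Source: pooled human liver microsomes (CES1) or human intestinal microsomes (CES2). The microsomes were preincubated with inhibitor at 50 nM-200 μM in 50 mM Tris-HCl pH 7.4 for 30 min at 37 °C. Substrate was pNPA at 3 mM final. p-Nitrophenol release was read at 405 nm. Rates were corrected for spontaneous-hydrolysis blanks, with four independent measurements per concentration. IC50 came from nonlinear sigmoidal curve fit.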

Cocaine esterase = target: T3, Cocaine esterase (Homo sapiens, UniProt O00748); assay: Inhibition of human CES2-mediated pNPA substrate turnover; procedure, shortened: as §1
T3 sequence (O00748 whole entry): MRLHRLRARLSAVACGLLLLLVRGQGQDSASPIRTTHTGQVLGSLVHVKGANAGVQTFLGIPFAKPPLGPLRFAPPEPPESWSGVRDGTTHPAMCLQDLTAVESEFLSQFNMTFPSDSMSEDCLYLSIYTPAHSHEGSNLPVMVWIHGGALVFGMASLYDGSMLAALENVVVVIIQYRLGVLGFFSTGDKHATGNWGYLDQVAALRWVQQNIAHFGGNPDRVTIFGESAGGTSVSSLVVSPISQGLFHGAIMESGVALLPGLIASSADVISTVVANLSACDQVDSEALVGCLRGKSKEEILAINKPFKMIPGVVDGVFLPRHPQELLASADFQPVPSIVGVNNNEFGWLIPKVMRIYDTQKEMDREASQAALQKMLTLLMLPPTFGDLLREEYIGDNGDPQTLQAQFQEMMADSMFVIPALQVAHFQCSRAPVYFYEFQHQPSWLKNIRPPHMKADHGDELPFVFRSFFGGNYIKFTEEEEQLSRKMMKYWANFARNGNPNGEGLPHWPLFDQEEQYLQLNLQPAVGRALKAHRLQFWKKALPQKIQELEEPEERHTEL

Homo sapiens [6] = organism: Homo sapiens; assay: Selectivity for human BuChe over human CES2
Plasma [7] = assay: Metabolic stability in 33% human plasma assessed as compound hydrolysis after 1 hr by HPLC; format: ADME, cell-free
Procedure, shortened: (§2)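 The ester (1 × 10^-4 M) was incubated in human plasma solution (33-50%), mouse plasma (33%) or mouse liver homogenate. Remaining intact ester was measured by HPLC as a function of time over 1 h.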

Plasma [8] = assay: Metabolic stability in 33% mouse plasma assessed as compound hydrolysis after 1 hr by HPLC; format: ADME, cell-free; procedure, shortened: as §2
Liver = assay: Metabolic stability in 33% mouse liver homogenate assessed as compound hydrolysis after 1 hr by HPLC; format: ADME, tissue-based; settings: tissue homogenate; procedure, shortened: as §2
[9] = Inhibition of human BuChE D70G mutant assessed as dissociation constant for Michaelis complex formation by enzyme kinetic study
Procedure, shortened: (§3)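 Wild-type human BuChE (lyophilised, dissolved in pH 8.0 phosphate buffer) or recombinant mutants. Final concentrations: enzyme 0.05 U mL^-1, DTNB 0.3 mmol, butyrylthiocholine 0.5 mmol. Inhibitor at various concentrations was mixed with enzyme at time 0. Aliquots taken at successive times were read at 412 nm over 30 s, in at least two wells each. k_obs came from a first-order fit, and K_c from a nonlinear fit of k_obs against inhibitor concentration.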

Homo sapiens [10] = organism: Homo sapiens; assay: Inhibition of human BuChE Y332A mutant assessed as dissociation constant for Michaelis complex formation by enzyme kinetic study; procedure, shortened: as §3
Homo sapiens [11] = organism: Homo sapiens; assay: Inhibition of human BuChE D70G/Y332A mutant assessed as dissociation constant for Michaelis complex formation by enzyme kinetic study; procedure, shortened: as §3

T1 sequence (P06276 whole entry): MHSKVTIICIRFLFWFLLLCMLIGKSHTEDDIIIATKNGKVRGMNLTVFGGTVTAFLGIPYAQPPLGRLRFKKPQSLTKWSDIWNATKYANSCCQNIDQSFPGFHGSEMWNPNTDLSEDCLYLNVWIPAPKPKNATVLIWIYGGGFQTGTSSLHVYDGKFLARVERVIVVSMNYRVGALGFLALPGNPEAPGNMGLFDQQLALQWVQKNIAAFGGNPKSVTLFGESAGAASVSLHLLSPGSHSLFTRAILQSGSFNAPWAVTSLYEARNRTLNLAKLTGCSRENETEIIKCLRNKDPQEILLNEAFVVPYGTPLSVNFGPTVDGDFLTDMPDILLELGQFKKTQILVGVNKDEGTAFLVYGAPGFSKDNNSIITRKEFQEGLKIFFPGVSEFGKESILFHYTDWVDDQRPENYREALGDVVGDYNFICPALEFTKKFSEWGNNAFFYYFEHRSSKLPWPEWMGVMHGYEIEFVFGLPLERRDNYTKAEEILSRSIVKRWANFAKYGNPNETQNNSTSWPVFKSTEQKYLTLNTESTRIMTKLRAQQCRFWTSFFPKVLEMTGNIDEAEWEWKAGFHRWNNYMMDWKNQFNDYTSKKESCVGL
Sequence of Acetylcholinesterase (Electrophorus electricus) (O42275 24-633 limits assumed): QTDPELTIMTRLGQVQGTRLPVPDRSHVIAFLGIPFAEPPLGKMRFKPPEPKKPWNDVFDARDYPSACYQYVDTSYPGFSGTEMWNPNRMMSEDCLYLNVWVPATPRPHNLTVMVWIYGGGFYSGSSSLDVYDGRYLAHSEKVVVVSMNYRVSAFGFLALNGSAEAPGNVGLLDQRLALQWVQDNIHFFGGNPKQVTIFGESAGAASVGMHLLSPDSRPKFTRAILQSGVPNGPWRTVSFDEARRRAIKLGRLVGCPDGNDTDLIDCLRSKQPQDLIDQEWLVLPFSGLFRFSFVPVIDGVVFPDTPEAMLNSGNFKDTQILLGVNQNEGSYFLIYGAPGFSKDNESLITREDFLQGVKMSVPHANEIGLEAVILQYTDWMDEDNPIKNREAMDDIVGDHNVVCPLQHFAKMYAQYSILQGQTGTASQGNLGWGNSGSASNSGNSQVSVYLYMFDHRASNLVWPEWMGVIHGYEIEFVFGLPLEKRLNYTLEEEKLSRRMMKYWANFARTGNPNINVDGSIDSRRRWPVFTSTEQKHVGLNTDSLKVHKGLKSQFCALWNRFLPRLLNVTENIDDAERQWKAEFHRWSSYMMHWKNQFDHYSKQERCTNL
Sequence of Acetylcholinesterase (Homo sapiens) (P22303 whole entry): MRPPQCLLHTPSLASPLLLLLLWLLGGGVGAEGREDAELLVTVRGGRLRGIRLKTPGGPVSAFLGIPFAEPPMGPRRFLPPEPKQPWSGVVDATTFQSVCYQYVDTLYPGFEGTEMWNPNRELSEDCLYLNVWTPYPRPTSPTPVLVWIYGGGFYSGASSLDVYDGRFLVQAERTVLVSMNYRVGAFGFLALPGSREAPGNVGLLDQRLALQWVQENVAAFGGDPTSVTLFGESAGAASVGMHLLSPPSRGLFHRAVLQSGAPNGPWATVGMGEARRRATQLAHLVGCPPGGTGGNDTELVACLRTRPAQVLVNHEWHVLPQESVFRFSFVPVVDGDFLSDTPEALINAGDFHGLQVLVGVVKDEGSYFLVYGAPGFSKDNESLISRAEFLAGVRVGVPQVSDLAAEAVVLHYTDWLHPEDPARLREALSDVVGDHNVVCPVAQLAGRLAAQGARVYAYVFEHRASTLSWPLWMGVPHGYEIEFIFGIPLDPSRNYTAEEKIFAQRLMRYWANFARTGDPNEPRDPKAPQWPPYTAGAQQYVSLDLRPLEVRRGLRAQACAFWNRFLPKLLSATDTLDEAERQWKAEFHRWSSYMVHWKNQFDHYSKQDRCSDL

SMILES: CCN(CC)C(=O)O[C@H]1CO[C@H]2[C@@H]1OC[C@H]2OC(=O)c1ccccc1O
- IC50 (Cholinesterase [1]): 2.61 µM
- inhibition [2]: 0%
- Ratio [3]: > 38

SMILES: O=C(NCc1ccccc1)O[C@H]1CO[C@H]2[C@@H]1OC[C@H]2OC(=O)c1cccnc1
- Activity (Cholinesterase [4]): 1.9 µM

SMILES: O=C(NCc1ccccc1)O[C@H]1CO[C@H]2[C@@H]1OC[C@H]2OC(=O)c1ccccc1O
- IC50 (Cholinesterase [1]): 0.00015 µM
- inhibition [2]: 47%
- inhibition [5]: 52%
- Ratio [3]: > 660000
- Activity (Liver carboxylesterase 1): Not Active
- IC50 (Cocaine esterase): 3.42 µM
- Ratio IC50 (Homo sapiens [6]): 22800
- Stability (Plasma [7]): Stable
- Stability (Plasma [8]): Stable
- Stability (Liver): Stable
- Activity (Cholinesterase [4]): 0.01 µM
- Activity [9]: 0.067 µM
- Activity (Homo sapiens [10]): 0.05 µM
- Activity (Homo sapiens [11]): 0.445 µM

SMILES: O=C(NCc1ccccc1)O[C@H]1CO[C@H]2[C@@H]1OC[C@H]2OC(=O)c1ccc(-c2ccccc2)cc1
- Activity (Cholinesterase [4]): 0.4 µM

SMILES: O=C(O[C@@H]1CO[C@H]2[C@@H]1OC[C@@H]2OC(=O)N1CCOCC1)c1ccccc1O
- IC50 (Cholinesterase [1]): 1.06 µM
- inhibition [2]: 12%
- Ratio [3]: > 95

SMILES: Cc1ccccc1C(=O)O[C@@H]1CO[C@H]2[C@@H]1OC[C@@H]2OC(=O)NCc1ccccc1
- IC50 (Cholinesterase [1]): 0.0012 µM
- inhibition [2]: 26%
- Ratio [3]: > 83300
- Activity (Cholinesterase [4]): 0.248 µM

SMILES: Nc1ccc(C(=O)O[C@@H]2CO[C@H]3[C@@H]2OC[C@@H]3OC(=O)NCc2ccccc2)cc1
- IC50 (Cholinesterase [1]): 0.297 µM
- inhibition [2]: 33%
- Ratio [3]: 336

SMILES: CCCCNC(=O)O[C@H]1CO[C@H]2[C@@H]1OC[C@H]2OC(=O)c1ccccc1
- IC50 (Cholinesterase [1]): 0.072 µM
- Activity (Cholinesterase [4]): 2.57 µM
- Activity [9]: 2.7 µM
- Activity (Homo sapiens [10]): 1.3 µM
- Activity (Homo sapiens [11]): 5.3 µM

SMILES: O=C(NCc1ccccc1)O[C@H]1CO[C@H]2[C@@H]1OC[C@H]2OC(=O)c1cccc([N+](=O)[O-])c1
- IC50 (Cholinesterase [1]): 0.032 µM
- inhibition [2]: 0%
- Ratio [3]: > 3120

SMILES: O=C(NCc1ccccc1)O[C@H]1CO[C@H]2[C@@H]1OC[C@H]2OC(=O)c1cccc(O)c1
- IC50 (Cholinesterase [1]): 0.016 µM
- inhibition [2]: 0%
- Ratio [3]: > 6250

SMILES: Nc1cccc(C(=O)O[C@@H]2CO[C@H]3[C@@H]2OC[C@@H]3OC(=O)NCc2ccccc2)c1
- IC50 (Cholinesterase [1]): 0.086 µM
- inhibition [2]: 0%
- Ratio [3]: > 1170

SMILES: Nc1ccccc1C(=O)O[C@@H]1CO[C@H]2[C@@H]1OC[C@@H]2OC(=O)NCc1ccccc1
- IC50 (Cholinesterase [1]): 0.027 µM
- inhibition [2]: 0%
- Ratio [3]: > 3700

SMILES: CN(C)C(=O)O[C@H]1CO[C@H]2[C@@H]1OC[C@H]2OC(=O)c1ccccc1O
- IC50 (Cholinesterase [1]): 0.0064 µM
- inhibition [2]: 0%
- Ratio [3]: > 15600

SMILES: O=C(NCc1ccccc1)O[C@H]1CO[C@H]2[C@@H]1OC[C@H]2O
- Activity (Cholinesterase [4]): 18.7 µM

SMILES: O=C(NCc1ccccc1)O[C@H]1CO[C@H]2[C@@H]1OC[C@H]2OC(=O)c1ccc(O)cc1
- IC50 (Cholinesterase [1]): 0.323 µM
- inhibition [2]: 0%
- Ratio [3]: > 309

SMILES: O=C(NCc1ccccc1)O[C@H]1CO[C@H]2[C@@H]1OC[C@H]2OC(=O)c1ccc([N+](=O)[O-])cc1
- IC50 (Cholinesterase [1]): 0.117 µM
- inhibition [2]: 27%
- Ratio [3]: > 854

SMILES: O=C(NCc1ccccc1)O[C@H]1CO[C@H]2[C@@H]1OC[C@H]2OC(=O)c1ccccc1
- Activity [9]: 2.4 µM
- Activity (Homo sapiens [10]): 1.5 µM
- Activity (Homo sapiens [11]): 6.4 µM

SMILES: CCNC(=O)O[C@H]1CO[C@H]2[C@@H]1OC[C@H]2OC(=O)c1ccccc1O
- IC50 (Cholinesterase [1]): 0.0096 µM
- inhibition [2]: 16%
- Ratio [3]: > 10400
- Activity (Cholinesterase [4]): 0.075 µM
- Activity [9]: 0.32 µM
- Activity (Homo sapiens [10]): 0.42 µM
- Activity (Homo sapiens [11]): 2.26 µM

SMILES: O=Nc1ccccc1C(=O)O[C@@H]1CO[C@H]2[C@@H]1OC[C@@H]2OC(=O)NCc1ccccc1
- IC50 (Cholinesterase [1]): 0.039 µM
- inhibition [2]: 0%
- Ratio [3]: > 2560

SMILES: O=C(NCc1ccccc1)O[C@H]1CO[C@H]2[C@@H]1OC[C@H]2OC(=O)c1ccccc1[N+](=O)[O-]
- IC50 (Cholinesterase [1]): 0.018 µM
- inhibition [2]: 0%
- Ratio [3]: > 5560

Reference: ChEMBL document CHEMBL1156822, “Isosorbide-2-benzyl carbamate-5-salicylate, a peripheral anionic site binding subnanomolar selective butyrylcholinesterase inhibitor” (J Med Chem, 2010)
